KCNK3 block = human KCNK3 channel inhibitors, primary screen, CHO cells, FluxOR thallium flux, B-score | Potassium channel subfamily K member 3 (Homo sapiens), O14649 | FluxOR fluorescence; stronger effect = lower value | B-score at 10 µM | 340,000 compounds, 0.84% hits | AID 602410, 2012;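 active = B-score under library mean minus 4 SD, starting fluorescence ratio at most library mean plus 5 SD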;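 also: more negative B-score means stronger inhibition of thallium flux through KCNK3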
KCNK9 inh = KCNK9 potassium channel inhibitors, primary screen, HEK293 cells, thallium flux; Potassium channel subfamily K member 9 (Homo sapiens), Q9NPC2; FluxOR thallium flux fluorescence; stronger effect = lower value; B-score at 10 µM; 310,000 compounds, 1.2% hits; AID 488922, 2010;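 active = ratio B-score over 3 SD below the library mean, with starting fluorescence within 5 SD of its mean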;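 also: negative B-score means less thallium flux so channel inhibition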
Kir21 block = inhibitors of mouse Kir2.1 inward-rectifier potassium channel; Inward rectifier potassium channel 2 (Mus musculus), P35561; B-score at 10 µM; HEK293-Kir2.1, FluxOR thallium flux fluorescence; stronger effect = lower value; 310,000 compounds, 0.85% hits; AID 1672, 2009;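 active = fluorescence ratio B-score at or below minus 3 SD of library scores, with starting-brightness B-score within 2 SD, cut at about -4.2 in these data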;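 also: channel flux triggered by added potassium and thallium sulfate stimulus; B-score of peak minus minimum fluorescence over baseline after thallium stimulus; more negative B-score means stronger Kir2.1 block with less thallium influx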
hERG protect = hERG rescue from dofetilide block, primary screen, cell-based, CHO-hERG, FluxOR thallium flux, dofetilide IC70; Voltage-gated inwardly rectifying potassium channel KCNH2 (Homo sapiens), Q12809; dofetilide IC70 present; activation (rescue from dofetilide block), less the hit threshold, % at 10 µM; 310,000 compounds, 0.51% hits; AID 1511, 2009;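 active = activation above the mean of controls blocked by dofetilide plus 5 SD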;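 also: thallium influx through hERG after potassium depolarization seen as dye fluorescence rise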
KCNQ1 inh = inhibitors of human KCNQ1 channel, primary screen, cell-based, thallium flux, high-throughput | Potassium voltage-gated channel subfamily KQT member 1 (Homo sapiens), P51787 | CHO-K1 KCNQ1, FluxOR thallium flux fluorescence; stronger effect = higher value | B-score at 10 µM | 310,000 compounds, 1.3% hits;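 active = compounds whose thallium flux B-score, printed positive for inhibition, exceeds three library SD while starting fluorescence stays within three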;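 also: channel opened by potassium depolarization with thallium stimulus after 20 min compound exposure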
Target sequence (P51787 whole entry, looked up): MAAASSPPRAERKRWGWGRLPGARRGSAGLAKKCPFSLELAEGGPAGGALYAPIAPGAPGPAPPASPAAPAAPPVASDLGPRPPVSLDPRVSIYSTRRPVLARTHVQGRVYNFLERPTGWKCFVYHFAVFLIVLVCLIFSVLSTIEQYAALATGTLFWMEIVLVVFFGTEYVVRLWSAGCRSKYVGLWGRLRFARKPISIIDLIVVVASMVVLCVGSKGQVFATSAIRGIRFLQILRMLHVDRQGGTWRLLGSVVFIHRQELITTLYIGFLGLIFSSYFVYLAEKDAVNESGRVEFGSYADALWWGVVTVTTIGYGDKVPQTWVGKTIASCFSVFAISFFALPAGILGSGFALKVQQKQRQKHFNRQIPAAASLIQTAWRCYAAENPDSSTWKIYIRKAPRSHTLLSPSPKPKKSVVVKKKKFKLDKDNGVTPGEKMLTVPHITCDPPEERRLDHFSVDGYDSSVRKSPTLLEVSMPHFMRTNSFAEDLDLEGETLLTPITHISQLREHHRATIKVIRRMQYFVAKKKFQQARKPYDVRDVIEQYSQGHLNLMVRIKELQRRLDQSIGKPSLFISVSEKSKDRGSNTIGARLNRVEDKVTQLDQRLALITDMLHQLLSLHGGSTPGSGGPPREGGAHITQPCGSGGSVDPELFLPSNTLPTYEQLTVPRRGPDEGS
KCNQ1 act = potentiators or activators of KCNQ1 channel, primary screen, cell-based, thallium flux, high-throughput; 310,000 compounds, 0.35% hits; CHO-K1 KCNQ1, thallium flux FluxOR fluorescence; stronger effect = higher value; B-score at 10 µM; AID 2648, 2010; Potassium voltage-gated channel subfamily KQT member 1 (Homo sapiens), P51787;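 active = fluorescence ratio B-score, a plate-corrected score, at least three library SD, with initial intensity B-score within 5 SD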
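System: CHO-K1 cells stably expressing KCNQ1 / Medium: assay buffer for compound exposure, DMSO matched across wells / Reagent: thallium- and potassium-containing depolarizing buffer / Compound: one concentration, matched DMSO / Incubation: 20 min compound pretreatment at room temperature / Measured by: kinetic FluxOR fluorescence, 10 s baseline plus 110 s post-stimulus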
KCNQ1 inh valid = KCNQ1 potassium channel inhibitors, confirmation, cell-based, Tl flux, duplicate | shares compounds with KCNQ1 inh | AID 588353, 2011 | 1,600 compounds, 93% hits | KCNQ1 cell line, FluxOR thallium flux fluorescence | inhibition, % at 10 µM;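 active = primary screen active, with duplicate mean exceeding buffer control mean plus 3 SD of buffer wells, cut at about 28% in these data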;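 also: 0% = buffer control ratio and 100% = XE991 inhibitor control ratio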
CHO KCNQ1 ctr = thallium flux effects in parental CHO cells, counter-screen for KCNQ1 inhibitor project, cell-based, Tl flux. 1,600 compounds, 21% hits. fluorescence ratio (Tl flux) at 10 µM. parental CHO-K1, FluxOR thallium flux fluorescence ratio; stronger effect = lower value; zero means no signal rise above baseline. shares compounds with KCNQ1 inh;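 active = mean of duplicate thallium-flux fluorescence ratios in parental host cells more than 5 SD below the buffer control mean, cut at about 0.38 in these data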;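 also: ratio is peak minus minimum fluorescence divided by baseline fluorescence; actives read low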
KCNQ2 inh = KCNQ2 channel inhibition, selectivity assay for KCNQ1 inhibitor project, cell-based; 1,600 compounds, 71% hits; shares compounds with KCNQ1 inh; KCNQ2 cells, FluxOR thallium flux fluorescence; inhibition, % at 10 µM;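 active = mean percent inhibition of the KCNQ2 thallium signal more than 5 SD above the buffer-only control wells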;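 also: KCNQ2 expressed in CHO cells; 0% = buffer control wells and 100% = XE-991 inhibitor control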
KCNQ1-KCNE1 inh = KCNQ1/KCNE1 channel inhibition, selectivity assay for KCNQ1 inhibitor project, CHO-K1 cells, thallium flux, FluxOR | shares compounds with KCNQ1 inh | FluxOR thallium flux fluorescence | inhibition, % at 10 µM | 1,600 compounds, 77% hits;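 active = mean percent inhibition of duplicate wells above the buffer-only control mean plus 3 SD of those controls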;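 also: 0% = buffer only wells and 100% = XE-991 inhibitor control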
KCNK9 inh conf = KCNK9 potassium channel inhibitors, confirmation, HEK293 cells, thallium flux, duplicate; shares compounds with KCNK9 inh; FluxOR thallium flux fluorescence; inhibition, % at 10 µM; 4,900 compounds, 43% hits; AID 492992, 2010;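 active = thallium signal inhibited by more than 5 SD of the compound-free buffer control wells, on both duplicate plates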;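 also: 0% = assay buffer control wells without compound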
Kir21 sel = mouse Kir2.1 channel inhibition, confirmation, selectivity assay for KCNK9 modulator project, cell-based, HEK293, thallium flux | 4,900 compounds, 4% hits | shares compounds with KCNK9 inh | inhibition, % at 10 µM | Kir2.1 cells, FluxOR thallium flux fluorescence | AID 492993, 2010;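 active = thallium signal drop more than 5 SD beyond the mean of the no-compound control wells, seen in both duplicate plates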;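 also: signal is fluorescence rise after thallium addition divided by baseline fluorescence; plate controls were assay buffer only for no effect and full block by chlorpromazine control for full effect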
KCNK9 uninduced = thallium flux in non-induced HEK293 cells, confirmation, counter-screen for KCNK9 inhibitor project, cell-based, second counter screen, non-induced KCNK9-HEK293. FluxOR thallium flux. inhibition, % at 10 µM. shares compounds with KCNK9 inh. 4,900 compounds, 40% hits;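 active = thallium signal drop beyond 5 SD of the untreated control mean, on both duplicate plates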;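 also: plate controls were buffer only IC0 wells for no effect and SID17386958 at its maximal inhibitory level for full effect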
KCNK3 confirm = retest of human KCNK3 channel inhibitors, confirmation, CHO cells, FluxOR thallium flux, triplicate | 2,400 compounds, 99% hits | FluxOR fluorescence; 0% buffer, 100% carvedilol maximal block | AID 651638, 2012 | ratio percent of control, % at 10 µM | shares compounds with KCNK3 block;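 active = ratio percent of control, averaged over triplicates, above buffer control mean plus 5 SD, cut at about 64% in these data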;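 also: ratio is the fluorescence rise from min to max over baseline after thallium stimulus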
KCNK3 uninduced = thallium flux inhibition in non-induced cells, primary screen, counter-screen for KCNK3 inhibitor project, cell-based, non-induced KCNK3 line, FluxOR thallium, triplicate; AID 651747, 2012; 2,400 compounds, 40% hits; non-induced KCNK3 parental cells; stronger effect = lower value; shares compounds with KCNK3 block; thallium flux ratio (lower = more inhibition) at 10 µM;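 active = thallium flux ratio, averaged over three wells, more than 5 SD below the buffer control mean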;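 also: host cells are CHO cells without KCNK3 induction; ratio is peak minus trough fluorescence over baseline then normalized to buffer controls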
An asterisk follows results filed as active; i = inactive; . = no result given; + = active, no number. A selection: hits, their analogues and other compounds. The true share with any hit is near 3.8%.

SMILES	KCNK3 block	KCNK9 inh	Kir21 block	hERG protect	KCNQ1 inh	KCNQ1 act	KCNQ1 inh valid	CHO KCNQ1 ctr	KCNQ2 inh	KCNQ1-KCNE1 inh	others
CCN1CCN(c2ccc(Nc3ccnc4ccccc34)cc2)CC1	i	.	.	.	.	.	.	.	.	.
COc1ccc(N2CCN(c3ncnc4scc(-c5ccc(F)cc5)c34)CC2)cc1	-11*	i	0.28	-11	8*	i	95*	0.36*	74%*	104%*	KCNK3 confirm=110*;KCNK3 uninduced=i
CCCCN(C)Cc1cc(=O)oc2cc3c(cc12)CCCC3	i	i	0.36	-3	i	i	.	.	.	.	KCNK9 inh conf=i;Kir21 sel=i;KCNK9 uninduced=i
COc1ccc2nc3c(cc2c1)c(NC(=O)c1cccs1)nn3CC(C)C	-9.8*	-9*	0.98	-14	6*	i	144*	0.29*	127%*	+	KCNK9 inh conf=i;Kir21 sel=i;KCNK9 uninduced=i;KCNK3 confirm=94*;KCNK3 uninduced=0.15*
CN(C(=O)CSc1nc(-c2ccc(C(C)(C)C)cc2)c(C#N)c(=O)[nH]1)C1CCCCC1	i	i	1	-15	7*	i	54*	0.42	79%*	i	KCNK9 inh conf=i;Kir21 sel=i;KCNK9 uninduced=29%*
COc1ccc(-n2nc(C(=O)NCC(=O)N3CCC(C)CC3)c3ccccc3c2=O)cc1Cl	i	i	0.5	-8	i	i	.	.	.	.	KCNK9 inh conf=i;Kir21 sel=i;KCNK9 uninduced=i
O=C(O)CCC(=O)N1CCN(c2cccc(Cl)c2)CC1	i	i	0.81	-10	i	i	.	.	.	.
CCCCNC(=S)Nc1ccc(Oc2ccccc2)cc1	-9.7*	-7.5*	-0.6	-22	6*	i	39*	0.54	i	68%*	KCNK3 confirm=96*;KCNK3 uninduced=i
N#Cc1c(N)nc2c(c1-c1ccc3c(c1)OCO3)CCc1ccccc1-2	i	-11*	0.84	-5	13*	i	120*	0.35*	109%*	181%*	KCNK9 inh conf=31%*;Kir21 sel=i;KCNK9 uninduced=30%*
COc1ccc(C(=O)c2cccc(C(=O)c3ccc(OC)c(C)c3)c2)cc1C	i	i	-0.08	-10	i	i	.	.	.	.	KCNK9 inh conf=i;Kir21 sel=i;KCNK9 uninduced=i
Cc1ccccc1C(=O)Oc1cccc(Nc2ncnc3ccccc23)c1	-8.8*	-7.2*	-0.56	-32	11*	i	152*	0.29*	121%*	+	KCNK3 confirm=132*;KCNK3 uninduced=0.15*
CCOC(=O)C1=C(CSc2nc3c(cc2C#N)CN(C)CC3)OC(N)=C(C#N)C1c1ccc(Cl)cc1 (configuration not stated)	i	i	0.38	-7	i	i	.	.	.	.
COc1ccc(S[C@@H](CCN2CC[C@H](C)CCC2=O)c2ccccc2)cc1	i	.	.	.	.	.	.	.	.	.
COCCCN(C(=S)Nc1cc(Cl)cc(Cl)c1)C(C)c1ccncc1 (configuration not stated)	i	i	-1.2	-8	i	i	.	.	.	.
CCOC(=O)c1cc2c(ccn2C)n1Cc1ccc(Cl)cc1	-9.7*	-11*	0.25	-20	6*	i	110*	0.37*	68%*	116%*	KCNK9 inh conf=42%*;Kir21 sel=i;KCNK9 uninduced=37%*;KCNK3 confirm=136*;KCNK3 uninduced=0.13*
O=C(O)c1nn(CC(=O)N(C2CCCCC2)C2CCCCC2)c(=O)c2ccccc12	i	i	-0.8	-4	i	i	.	.	.	.
Cc1ccc(SCCN2CCC(C(C)(C)C)CCC2=O)cc1 (configuration not stated)	i	i	-0.68	-9	i	i	.	.	.	.	KCNK9 inh conf=i;Kir21 sel=i;KCNK9 uninduced=i
COc1ccc(N2CCN(S(=O)(=O)CCNC(=O)/C=C/c3ccc4c(c3)OCO4)CC2)cc1	i	i	0.18	-8	i	i	.	.	.	.
Cc1ccc(-n2c(-c3ccccc3)c[n+]3c2CCc2ccccc2-3)c(C)c1	-9.9*	-13*	-8.2*	-27	15*	i	98*	0.38*	95%*	34%*	KCNK9 inh conf=46%*;Kir21 sel=64%*;KCNK9 uninduced=36%*
O=C(CCc1nc2ccccc2c(=O)[nH]1)NNC(=O)c1ccc(F)cc1	i	.	.	.	.	.	.	.	.	.
Cn1cnc2c(oc3ccccc32)c1=O	i	i	2.1	-12	i	i	.	.	.	.
